Legend:
[1] = molecular target: 72 kDa type IV collagenase (Homo sapiens, UniProt P08253); experiment: Inhibition of matrix metalloprotease-2
[2] = molecular target: Neutrophil collagenase (Homo sapiens, UniProt P22894); experiment: Inhibition of matrix metalloprotease-8
[3] = molecular target: T1, Interstitial collagenase (Homo sapiens, UniProt P03956); experiment: Inhibition of matrix metalloprotease-1
T1 sequence (P03956 whole entry): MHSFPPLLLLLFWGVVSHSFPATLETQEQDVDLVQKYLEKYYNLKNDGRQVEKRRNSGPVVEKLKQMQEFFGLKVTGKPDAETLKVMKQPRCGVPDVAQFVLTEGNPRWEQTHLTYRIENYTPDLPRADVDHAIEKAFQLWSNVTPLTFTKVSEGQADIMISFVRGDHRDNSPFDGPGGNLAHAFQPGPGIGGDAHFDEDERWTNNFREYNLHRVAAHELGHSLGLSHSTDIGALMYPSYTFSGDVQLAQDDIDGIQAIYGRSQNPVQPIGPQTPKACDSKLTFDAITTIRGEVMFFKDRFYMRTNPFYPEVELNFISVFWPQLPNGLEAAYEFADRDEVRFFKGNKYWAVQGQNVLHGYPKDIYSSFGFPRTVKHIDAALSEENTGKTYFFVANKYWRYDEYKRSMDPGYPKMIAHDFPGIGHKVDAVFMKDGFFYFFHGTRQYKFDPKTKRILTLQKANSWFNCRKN

[4] = Inhibition of aggrecanase; parameters: species or system Homo sapiens
How it was run: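 Enzyme was a partially purified preparation from IL-1-stimulated bovine nasal cartilage. No amino acid sequence was available for it when screening began.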

[5] = molecular target: Matrix metalloproteinase-9 (Homo sapiens, UniProt P14780); experiment: Inhibition of human matrix metalloprotease-9
Matrix metalloproteinase-9, sequence (P14780 whole entry): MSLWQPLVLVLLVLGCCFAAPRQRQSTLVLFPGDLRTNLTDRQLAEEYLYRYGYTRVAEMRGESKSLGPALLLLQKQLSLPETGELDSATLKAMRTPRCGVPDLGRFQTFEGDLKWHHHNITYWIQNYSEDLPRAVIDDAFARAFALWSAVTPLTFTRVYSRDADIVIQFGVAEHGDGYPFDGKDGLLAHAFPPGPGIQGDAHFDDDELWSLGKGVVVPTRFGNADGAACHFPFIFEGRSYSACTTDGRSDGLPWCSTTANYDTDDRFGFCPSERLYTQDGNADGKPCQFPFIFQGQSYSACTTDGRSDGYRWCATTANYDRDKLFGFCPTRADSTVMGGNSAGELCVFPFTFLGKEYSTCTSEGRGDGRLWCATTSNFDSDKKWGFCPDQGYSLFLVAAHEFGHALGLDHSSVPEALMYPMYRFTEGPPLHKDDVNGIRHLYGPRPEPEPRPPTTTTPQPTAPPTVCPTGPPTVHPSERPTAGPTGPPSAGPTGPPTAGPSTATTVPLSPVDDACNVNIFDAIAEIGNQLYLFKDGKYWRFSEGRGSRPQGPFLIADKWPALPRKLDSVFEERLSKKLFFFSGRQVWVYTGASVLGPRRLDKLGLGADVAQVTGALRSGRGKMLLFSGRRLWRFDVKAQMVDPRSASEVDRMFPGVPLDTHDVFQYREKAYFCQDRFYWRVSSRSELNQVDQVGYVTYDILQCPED

72 kDa type IV collagenase, sequence (P08253 whole entry): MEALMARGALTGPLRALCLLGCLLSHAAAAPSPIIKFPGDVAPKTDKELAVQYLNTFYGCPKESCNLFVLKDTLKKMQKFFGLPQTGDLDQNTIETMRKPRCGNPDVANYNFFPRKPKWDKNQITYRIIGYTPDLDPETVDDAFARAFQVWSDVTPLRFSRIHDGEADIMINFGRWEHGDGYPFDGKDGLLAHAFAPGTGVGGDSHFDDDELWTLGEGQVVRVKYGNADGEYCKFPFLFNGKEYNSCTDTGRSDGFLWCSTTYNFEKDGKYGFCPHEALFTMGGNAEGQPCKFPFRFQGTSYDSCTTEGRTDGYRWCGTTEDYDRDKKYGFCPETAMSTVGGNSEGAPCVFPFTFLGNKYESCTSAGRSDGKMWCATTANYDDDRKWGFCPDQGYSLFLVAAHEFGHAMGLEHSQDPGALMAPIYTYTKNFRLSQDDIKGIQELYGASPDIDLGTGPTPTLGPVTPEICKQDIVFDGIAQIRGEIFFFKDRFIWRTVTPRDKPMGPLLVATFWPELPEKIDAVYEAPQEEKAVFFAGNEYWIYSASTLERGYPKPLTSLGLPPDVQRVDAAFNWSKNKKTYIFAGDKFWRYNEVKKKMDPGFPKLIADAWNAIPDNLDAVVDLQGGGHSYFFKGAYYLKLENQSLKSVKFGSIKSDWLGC
Neutrophil collagenase, sequence (P22894 whole entry): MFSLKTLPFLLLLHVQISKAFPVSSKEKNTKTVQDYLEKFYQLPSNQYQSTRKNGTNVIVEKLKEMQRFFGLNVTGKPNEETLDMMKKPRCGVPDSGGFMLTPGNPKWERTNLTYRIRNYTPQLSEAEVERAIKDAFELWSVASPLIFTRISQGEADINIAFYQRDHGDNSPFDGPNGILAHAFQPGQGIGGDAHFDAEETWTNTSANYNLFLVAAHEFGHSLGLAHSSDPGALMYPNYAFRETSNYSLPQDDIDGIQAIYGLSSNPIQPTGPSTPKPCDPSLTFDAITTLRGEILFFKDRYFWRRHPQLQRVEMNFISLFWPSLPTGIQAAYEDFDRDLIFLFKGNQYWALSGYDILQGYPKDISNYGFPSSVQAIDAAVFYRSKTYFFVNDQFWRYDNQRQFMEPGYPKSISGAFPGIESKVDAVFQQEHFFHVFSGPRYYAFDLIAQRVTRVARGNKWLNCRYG

COc1cccc(C[C@H](CC(=O)NO)C(=O)N[C@H]2c3ccccc3C[C@H]2O)c1
Ki [1]: 6.6 µM
Ki [2]: 1.19 µM
Ki [3]: 95.5 µM
IC50 [4]: 3.14 µM
Ki [5]: 15.5 µM

COc1ccc(C[C@H](CC(=O)NO)C(=O)N[C@H]2c3ccccc3C[C@H]2O)cc1
Ki [1]: 0.052 µM
Ki [2]: 0.0092 µM
Ki [3]: 1.16 µM
IC50 [4]: 0.0164 µM
Ki [5]: 0.203 µM

O=C(C[C@@H](Cc1ccc2c(c1)OCO2)C(=O)N[C@H]1c2ccccc2C[C@H]1O)NO
Ki [1]: 35 µM
Ki [2]: 40 µM
Ki [3]: 50 µM
IC50 [4]: 0.79 µM
Ki [5]: 22 µM

CC(C)C[C@H](CC(=O)NO)C(=O)N[C@@H]1c2ccccc2C[C@@H]1O
Ki [1]: 1.53 µM
Ki [2]: 0.303 µM
Ki [3]: 1.09 µM
IC50 [4]: 13.3 µM
Ki [5]: 4.2 µM

O=C(NO)[C@@H](NCC1CC1)[C@@H](Cc1cccc(O)c1)C(=O)N[C@H]1c2ccccc2C[C@H]1O
Ki [1]: 6.3 µM
Ki [2]: 0.171 µM
Ki [3]: 33.2 µM
IC50 [4]: 0.012 µM
Ki [5]: 4.47 µM

O=C(C[C@@H](Cc1ccc(O)cc1)C(=O)N[C@@H]1CCc2ccccc21)NO
Ki [1]: 31.6 µM
Ki [2]: 15.3 µM
Ki [3]: 75 µM
IC50 [4]: 1.31 µM
Ki [5]: 21.2 µM

CC(C)C[C@H](CC(=O)NO)C(=O)N[C@H]1c2ccccc2C[C@H]1O
Ki [1]: 0.073 µM
Ki [2]: 0.037 µM
Ki [3]: 0.082 µM
IC50 [4]: 1.7 µM
Ki [5]: 0.162 µM

CNC(=O)[C@H](Cc1ccc(OC)cc1)NC(=O)[C@@H](CC(=O)NO)Cc1ccc(O)cc1
Ki [1]: 0.0043 µM
Ki [2]: 0.00045 µM
Ki [3]: 0.0107 µM
IC50 [4]: 0.332 µM
Ki [5]: 0.0032 µM

O=C(C[C@@H](Cc1ccc(O)cc1)C(=O)N[C@H]1c2ccccc2C[C@H]1O)NO
Ki [1]: 0.408 µM
Ki [2]: 0.07 µM
Ki [3]: 0.946 µM
IC50 [4]: 0.182 µM
Ki [5]: 0.166 µM

CNC(=O)[C@H](Cc1ccc(OC)cc1)NC(=O)[C@@H](CC(=O)NO)CC(C)C
Ki [2]: 0.0007 µM
IC50 [4]: 0.368 µM
Ki [5]: < 0.001 µM

O=C(C[C@@H](Cc1cccc(O)c1)C(=O)N[C@H]1c2ccccc2C[C@H]1O)NO
Ki [1]: 1.51 µM
Ki [2]: 8.6 µM
Ki [3]: 31 µM
IC50 [4]: 0.064 µM
Ki [5]: 3.32 µM
